For 16 molecules, IC90 and IC50 results are on record in ChEMBL document CHEMBL1147446, “Antagonists of human CCR5 receptor containing 4-(pyrazolyl)piperidine side chains. Part 3: SAR studies on the benzylpyrazole segment” (Bioorg Med Chem Lett, 2004).

A word on the IC90: it is the concentration needed for an effect of 90%. Usually IC50 stands for the concentration that gives 50% inhibition.

The test system of assay [1] is HeLa. Briefly: Antiviral activities in a cell culture HIV-1 infectivity inhibition assay using HeLa cells plus 50% normal human serum. Format: functional.
Assay [2] concerns the target C-C chemokine receptor type 5 (Homo sapiens, UniProt P51681). The experiment in a line: Inhibitory concentration for displacement of [125I]-MIP-1 alpha from recombinant human CC chemokine receptor 5 (CCR5) expressed in CHO cell. In kind it is cell-based. In outline:
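Competitive binding to CCR5 on CHO cell membranes, read as displacement of [125I]-labeled MIP-1α. IC50 values are means of triplicate determinations. Standard errors were normally <15% within an assay. Assay-to-assay variation was within ±2-fold, judged from a standard compound.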
(Loss of bound radioactivity is the signal in a displacement assay; it reports binding, not function.)

Assay [3] concerns HeLa. Briefly: Antiviral activities in a cell culture HIV-1 infectivity inhibition assay using HeLa cells. Format: functional. Particulars: Homo sapiens.

Chain of C-C chemokine receptor type 5 (P51681 whole entry): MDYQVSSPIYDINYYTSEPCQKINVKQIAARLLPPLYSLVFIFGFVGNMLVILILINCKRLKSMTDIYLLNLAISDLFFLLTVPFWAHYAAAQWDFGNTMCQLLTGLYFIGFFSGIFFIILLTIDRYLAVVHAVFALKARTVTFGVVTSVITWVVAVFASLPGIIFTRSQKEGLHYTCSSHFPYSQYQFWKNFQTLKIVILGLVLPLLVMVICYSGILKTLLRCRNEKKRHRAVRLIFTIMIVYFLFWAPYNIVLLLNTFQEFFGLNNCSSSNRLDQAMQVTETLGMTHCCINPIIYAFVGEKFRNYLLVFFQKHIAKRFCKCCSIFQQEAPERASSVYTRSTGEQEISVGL

`CCn1nc(Cc2ccc(F)cc2F)cc1C1CCN(C[C@H]2CN([C@@H](C(=O)O)C(C)C)C[C@@H]2c2cccc(F)c2)CC1`: the results for the IC90 in assay [1] and in assay [3] were over 300 nM and 100 nM, respectively. Moreover, in assay [2], the IC50 was 5 nM.

As to `CC[C@H](C)[C@H](C(=O)O)N1C[C@H](CN2CCC(c3cc(Cc4cc(C(F)(F)F)cc(C(F)(F)F)c4)nn3CC)CC2)[C@@H](c2cccc(F)c2)C1`, the IC90 in assay [1] is over 300 nM; in assay [3], 11 nM. Further, the IC50 in assay [2] was 2.1 nM.

On to `CCn1nc(Cc2ccc(OC(C)(C)C)cc2)cc1C1CCN(C[C@H]2CN([C@@H](C(=O)O)C(C)(C)C)C[C@@H]2c2cccc(F)c2)CC1`, for which the IC90 in assay [1] came to 300 nM; in assay [3] it was 11 nM. For the same molecule, the IC50 in assay [2] stood at 2 nM.

With `CCn1nc(Cc2ccc(S(=O)(=O)c3ccccc3)cc2)cc1C1CCN(C[C@H]2CN([C@@H](C(=O)O)C(C)(C)C)C[C@@H]2c2cccc(F)c2)CC1`, the IC90 in assay [1] is 3.7 nM; in assay [3] it was under 0.14 nM. For the same molecule, in assay [2], the IC50 stood at 1.1 nM.

Turning to `CC[C@H](C)[C@H](C(=O)O)N1C[C@H](CN2CCC(c3cc(Cc4ccc(S(=O)(=O)c5ccccc5)cc4)nn3CC)CC2)[C@@H](c2cccc(F)c2)C1`, the figures for the IC90 in assay [1] and in assay [3] were 11 nM and under 0.14 nM, respectively. Moreover, the IC50 in assay [2] was 0.6 nM.

Consider `CCn1nc(Cc2ccc(OC)cc2)cc1C1CCN(C[C@H]2CN([C@@H](C(=O)O)C(C)(C)C)C[C@@H]2c2cccc(F)c2)CC1`, for which the IC90 in assay [1] is 33 nM; in assay [3], under 0.14 nM. Further, the 50% inhibitory concentration (IC50) in assay [2] was 1.5 nM.

In the case of `CC[C@@H](C)[C@H](C(=O)O)N1C[C@H](CN2CCC(c3cc(Cc4ccc(C(F)(F)F)cc4)nn3CC)CC2)[C@@H](c2cccc(F)c2)C1`, the IC90 in assay [1] amounted to 100 nM; in assay [3], 0.4 nM. Also, the IC50 in assay [2] was determined as 0.5 nM.

With `CCn1nc(Cc2ccc(C(F)(F)F)cc2)cc1C1CCN(C[C@H]2CN([C@@H](C(=O)O)C(C)C)C[C@@H]2c2cccc(F)c2)CC1`, the results for the IC90 in assay [1] and in assay [3] were 100 nM and 3.7 nM, respectively. Also, in assay [2], the IC50 was found to be 2 nM.

As for `CCOc1ccc(Cc2cc(C3CCN(C[C@H]4CN([C@@H](C(=O)O)[C@H](C)CC)C[C@@H]4c4cccc(F)c4)CC3)n(CC)n2)cc1F`, the IC90 in assay [1] was 33 nM; in assay [3] it was under 0.14 nM. In addition, the IC50 in assay [2] was determined as 0.4 nM.

On to `CC[C@@H](C)[C@H](C(=O)O)N1C[C@H](CN2CCC(c3cc(Cc4ccc(OCC(F)(F)F)cc4)nn3CC)CC2)[C@@H](c2cccc(F)c2)C1`, for which the IC90 in assay [1] is 100 nM; in assay [3] it was 3.7 nM. In addition, the IC50 in assay [2] came out at 0.5 nM.

Consider `CC[C@H](C)[C@H](C(=O)O)N1C[C@H](CN2CCC(c3cc(Cc4ccc(C(F)(F)F)cc4)nn3CC)CC2)[C@@H](c2cccc(F)c2)C1`, for which the figures for the IC90 in assay [1] and in assay [3] were 33 nM and under 0.14 nM, respectively. For the same molecule, the IC50 in assay [2] turned out to be 0.5 nM.

As for `CCn1nc(Cc2cccc3ccccc23)cc1C1CCN(C[C@H]2CN([C@@H](C(=O)O)C(C)(C)C)C[C@@H]2c2cccc(F)c2)CC1`, the IC90 in assay [1] was 11 nM; in assay [3], under 0.14 nM. Further, the IC50 in assay [2] amounted to 0.2 nM.

As for `CCCOc1ccc(Cc2cc(C3CCN(C[C@H]4CN([C@@H](C(=O)O)C(C)C)C[C@@H]4c4cccc(F)c4)CC3)n(CC)n2)cc1`, the results for the IC90 in assay [1] and in assay [3] were over 300 nM and 3.7 nM, respectively. In addition, in assay [2], the IC50 was 0.8 nM.

In the case of `CC[C@@H](C)[C@H](C(=O)O)N1C[C@H](CN2CCC(c3cc(Cc4ccc(OC(F)(F)F)cc4)nn3CC)CC2)[C@@H](c2cccc(F)c2)C1`, the IC90 in assay [1] worked out at 100 nM; in assay [3], 1.2 nM. Further, the half-maximal inhibitory concentration (IC50) in assay [2] turned out to be 0.6 nM.

In the case of `CCn1nc(Cc2ccc(O)cc2)cc1C1CCN(C[C@H]2CN([C@@H](C(=O)O)C(C)(C)C)C[C@@H]2c2cccc(F)c2)CC1`, the IC90 is 11 nM in assay [1] and 0.4 nM in assay [3]. For the same molecule, in assay [2], the IC50 came to 1.1 nM.

For `CCOc1ccc(Cc2cc(C3CCN(C[C@H]4CN([C@@H](C(=O)O)C(C)C)C[C@@H]4c4cccc(F)c4)CC3)n(CC)n2)cc1`, the IC90 in assay [1] worked out at 300 nM; in assay [3], 0.4 nM. The IC50 in assay [2] amounted to 1 nM.
